These results are taken from ChEMBL document CHEMBL1132270, “Synthesis and structure-activity relationships of a new model of arylpiperazines. 4. 1-[omega-(4-Arylpiperazin-1-yl)alkyl]-3-(diphenylmethylene) - 2, 5-pyrrolidinediones and -3-(9H-fluoren-9-ylidene)-2, 5-pyrrolidinediones: study of the steric requirements of the terminal amide fragment on 5-HT1A …” (J Med Chem, 1999).

SMILES strings stand for the structures.

Assay [1] addresses T1, 5-hydroxytryptamine receptor 1A (Rattus norvegicus, UniProt P19327).
T1 sequence (P19327 whole entry): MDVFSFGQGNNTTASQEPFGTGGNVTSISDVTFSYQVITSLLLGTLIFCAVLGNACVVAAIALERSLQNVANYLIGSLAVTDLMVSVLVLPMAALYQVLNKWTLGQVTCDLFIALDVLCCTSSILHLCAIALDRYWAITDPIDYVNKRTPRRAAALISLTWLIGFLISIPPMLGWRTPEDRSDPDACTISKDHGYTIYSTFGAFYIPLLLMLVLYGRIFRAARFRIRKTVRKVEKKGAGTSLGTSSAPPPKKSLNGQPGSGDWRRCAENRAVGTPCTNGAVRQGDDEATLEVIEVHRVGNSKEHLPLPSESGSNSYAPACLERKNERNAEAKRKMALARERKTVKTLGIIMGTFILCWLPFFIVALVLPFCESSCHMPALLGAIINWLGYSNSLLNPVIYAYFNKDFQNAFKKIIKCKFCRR
Put plainly: Binding affinity at 5-hydroxytryptamine 1A (5-HT1A) receptor in rat cerebral cortex using [3H]8-OH-DPAT as radioligand. It counts as tissue-based.

Assay [2] addresses T2, Adrenergic receptor alpha-1 (Rattus norvegicus, UniProt P15823+P23944+P43140).
T2 sequence (P15823 whole entry): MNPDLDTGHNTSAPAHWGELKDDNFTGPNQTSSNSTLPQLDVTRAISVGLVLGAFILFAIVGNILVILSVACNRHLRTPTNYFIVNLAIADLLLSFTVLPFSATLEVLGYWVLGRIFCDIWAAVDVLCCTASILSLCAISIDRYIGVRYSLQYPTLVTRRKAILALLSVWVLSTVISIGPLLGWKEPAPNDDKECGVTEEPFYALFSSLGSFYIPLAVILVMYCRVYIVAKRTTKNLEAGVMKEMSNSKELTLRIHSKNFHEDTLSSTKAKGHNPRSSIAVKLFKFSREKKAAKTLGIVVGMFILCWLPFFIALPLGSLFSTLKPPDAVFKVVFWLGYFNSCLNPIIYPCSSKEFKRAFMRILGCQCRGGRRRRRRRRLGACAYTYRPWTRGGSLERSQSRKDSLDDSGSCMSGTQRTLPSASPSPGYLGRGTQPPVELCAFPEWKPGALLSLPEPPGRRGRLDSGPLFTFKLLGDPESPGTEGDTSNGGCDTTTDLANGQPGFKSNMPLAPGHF
T2 sequence (P23944 whole entry): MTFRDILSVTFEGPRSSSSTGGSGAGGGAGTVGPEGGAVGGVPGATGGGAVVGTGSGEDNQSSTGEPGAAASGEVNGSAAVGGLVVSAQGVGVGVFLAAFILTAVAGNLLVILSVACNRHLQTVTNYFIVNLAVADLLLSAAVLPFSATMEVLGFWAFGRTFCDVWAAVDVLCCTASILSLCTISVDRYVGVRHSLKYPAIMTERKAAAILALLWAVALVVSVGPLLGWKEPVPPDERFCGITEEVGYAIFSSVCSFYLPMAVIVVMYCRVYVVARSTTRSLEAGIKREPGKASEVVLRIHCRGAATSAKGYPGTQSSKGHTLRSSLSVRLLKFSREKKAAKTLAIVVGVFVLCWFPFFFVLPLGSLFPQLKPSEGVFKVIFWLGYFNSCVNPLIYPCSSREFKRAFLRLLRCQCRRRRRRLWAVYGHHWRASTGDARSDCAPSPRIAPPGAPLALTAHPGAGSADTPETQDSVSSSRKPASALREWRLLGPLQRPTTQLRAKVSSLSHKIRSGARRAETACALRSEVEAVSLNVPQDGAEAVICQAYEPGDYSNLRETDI
T2 sequence (P43140 whole entry): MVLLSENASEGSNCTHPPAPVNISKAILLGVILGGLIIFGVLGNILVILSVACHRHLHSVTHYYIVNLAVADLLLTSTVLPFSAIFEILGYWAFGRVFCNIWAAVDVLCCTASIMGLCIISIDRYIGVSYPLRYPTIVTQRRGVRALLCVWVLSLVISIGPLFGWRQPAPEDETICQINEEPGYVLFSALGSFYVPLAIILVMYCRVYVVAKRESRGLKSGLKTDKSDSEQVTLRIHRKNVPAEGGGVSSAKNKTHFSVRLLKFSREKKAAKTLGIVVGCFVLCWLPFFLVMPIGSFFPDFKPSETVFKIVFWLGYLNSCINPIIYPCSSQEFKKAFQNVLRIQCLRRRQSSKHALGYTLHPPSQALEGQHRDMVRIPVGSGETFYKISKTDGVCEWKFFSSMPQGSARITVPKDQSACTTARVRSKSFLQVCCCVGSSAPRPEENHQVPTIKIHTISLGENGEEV
Kind of assay: In vitro binding affinity was evaluated on alpha-1 adrenergic receptor from rat cerebral cortex by using [3H]prazosin as radioligand. It counts as tissue-based. In outline: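 Nonspecific: 10 μM phentolamine. Filter-bound radioactivity by scintillation; IC50 from competition curves, Ki by Cheng–Prusoff; mean ± SEM of 2–4 triplicate experiments.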

In another assay the target is D(2) dopamine receptor (Rattus norvegicus, UniProt P61169). Put plainly: In vitro binding affinity towards Dopamine receptor D2 of rat striatal membranes using [3H]- raclopride. In short, it runs like this:
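Male Sprague–Dawley rat (180–200 g) striatal membranes (125–150 μg protein) incubated 60 min at 25 °C with 0.8 nM [3H]raclopride in 50 mM Tris-HCl pH 7.4 with 120 mM NaCl, 5 mM KCl, 2 mM CaCl2, 1 mM MgCl2, 0.1% ascorbic acid. Nonspecific: 1 μM (+)-butaclamol. Filtration, scintillation counting; IC50 fitted, Ki by Cheng–Prusoff; mean ± SEM of 2–4 triplicate experiments.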

Sequence of D(2) dopamine receptor (P61169 whole entry): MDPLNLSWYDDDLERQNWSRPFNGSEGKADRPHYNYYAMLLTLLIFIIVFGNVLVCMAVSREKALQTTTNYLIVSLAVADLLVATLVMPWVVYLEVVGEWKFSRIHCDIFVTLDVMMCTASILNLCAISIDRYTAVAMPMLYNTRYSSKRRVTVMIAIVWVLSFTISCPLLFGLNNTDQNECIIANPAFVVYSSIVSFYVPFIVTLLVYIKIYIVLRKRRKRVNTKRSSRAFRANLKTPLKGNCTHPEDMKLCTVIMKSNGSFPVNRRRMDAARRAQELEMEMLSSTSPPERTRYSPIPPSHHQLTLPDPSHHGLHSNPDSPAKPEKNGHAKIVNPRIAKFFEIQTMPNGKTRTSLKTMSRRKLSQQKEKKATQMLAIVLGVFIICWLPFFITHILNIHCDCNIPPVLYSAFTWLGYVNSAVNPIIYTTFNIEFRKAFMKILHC

`O=C1CC(=C2c3ccccc3-c3ccccc32)C(=O)N1CCCCN1CCN(c2cccc(C(F)(F)F)c2)CC1`: the Ki is greater than 1 µM in assay [1], greater than 10 µM in assay [2] and greater than 1 µM on D(2) dopamine receptor.

Molecule `COc1ccccc1N1CCN(CC#CCN2C(=O)CC(=C(c3ccccc3)c3ccccc3)C2=O)CC1` gave a Ki in assay [1] of 0.0066 µM.

On to `O=C1CC(=C2c3ccccc3-c3ccccc32)C(=O)N1CCN1CCN(c2cccc(C(F)(F)F)c2)CC1`, for which the Ki (in assay [1]; in assay [2]; on D(2) dopamine receptor) was greater than 10 µM in each case.

Turning to `COc1ccccc1N1CCN(C/C=C\CN2C(=O)CC(=C(c3ccccc3)c3ccccc3)C2=O)CC1`, in assay [1], the Ki came to 0.237 µM.

In the case of `COc1ccccc1N1CCN(C/C=C/CN2C(=O)CC(=C(c3ccccc3)c3ccccc3)C2=O)CC1`, the Ki in assay [1] is 0.027 µM.

Regarding `COc1ccccc1N1CCN(CCCCN2C(=O)CC(=C3c4ccccc4-c4ccccc43)C2=O)CC1`, the results for the Ki (in assay [1]; in assay [2]; on D(2) dopamine receptor) were 0.009 µM, 0.01 µM and greater than 10 µM, respectively.

Turning to `O=C1CC(=C2c3ccccc3-c3ccccc32)C(=O)N1CCCCN1CCN(c2ccc(F)cc2)CC1`, the Ki is greater than 10 µM in assay [1], 0.266 µM in assay [2] and greater than 10 µM at D(2) dopamine receptor.

On to `COc1ccccc1N1CCN(CCCN2C(=O)CC(=C3c4ccccc4-c4ccccc43)C2=O)CC1`, for which the Ki was 0.037 µM in assay [1], 0.161 µM in assay [2] and greater than 1 µM at D(2) dopamine receptor.

Regarding `O=C1CC(=C2c3ccccc3-c3ccccc32)C(=O)N1CN1CCN(c2cccc(Cl)c2)CC1`, the figures for the Ki (in assay [1]; in assay [2]; on D(2) dopamine receptor) were 0.042 µM, 0.316 µM and greater than 10 µM, respectively.

`O=C1CC(=C2c3ccccc3-c3ccccc32)C(=O)N1CCCCN1CCN(c2cccc(Cl)c2)CC1`: the Ki in assay [1] is 0.072 µM; in assay [2] it was 0.249 µM; at D(2) dopamine receptor it was greater than 1 µM.

With `O=C1CC(=C2c3ccccc3-c3ccccc32)C(=O)N1CCCN1CCN(c2cccc(C(F)(F)F)c2)CC1`, the figures for the Ki (in assay [1]; in assay [2]; on D(2) dopamine receptor) were greater than 1 µM, greater than 10 µM and greater than 10 µM, respectively.

Take `O=C1CC(=C(c2ccccc2)c2ccccc2)C(=O)N1CCCCN1CCN(c2cccc(C(F)(F)F)c2)CC1`: in assay [1], the Ki was determined as 0.015 µM.

For `O=C1CC(=C2c3ccccc3-c3ccccc32)C(=O)N1CCCN1CCN(c2ccc(F)cc2)CC1`, the values for the Ki (in assay [1]; in assay [2]; at D(2) dopamine receptor) were greater than 10 µM, 0.061 µM and greater than 10 µM, respectively.

For `O=C1CC(=C2c3ccccc3-c3ccccc32)C(=O)N1CCCN1CCN(c2ccccc2)CC1`, the Ki was greater than 1 µM in assay [1], 0.646 µM in assay [2] and greater than 1 µM on D(2) dopamine receptor.

Consider `O=C1CC(=C2c3ccccc3-c3ccccc32)C(=O)N1CN1CCN(c2ccccc2)CC1`, for which the inhibition constant (Ki) was 0.201 µM in assay [1], greater than 1 µM in assay [2] and greater than 10 µM at D(2) dopamine receptor.

Turning to `O=C1CC(=C2c3ccccc3-c3ccccc32)C(=O)N1CCCN1CCN(c2cccc(Cl)c2)CC1`, the inhibition constant Ki in assay [1] was greater than 1 µM; in assay [2], greater than 10 µM; on D(2) dopamine receptor, greater than 10 µM.

For the molecule `O=C1CC(=C2c3ccccc3-c3ccccc32)C(=O)N1CCN1CCN(c2cccc(Cl)c2)CC1`, the Ki (in assay [1]; in assay [2]; at D(2) dopamine receptor) was greater than 10 µM each time.

As to `COc1ccccc1N1CCN(CN2C(=O)CC(=C3c4ccccc4-c4ccccc43)C2=O)CC1`, the Ki in assay [1] was 0.061 µM; in assay [2] it was greater than 1 µM; on D(2) dopamine receptor, greater than 10 µM.

Consider `O=C1CC(=C2c3ccccc3-c3ccccc32)C(=O)N1CCN1CCN(c2ccc(F)cc2)CC1`, for which the Ki in assay [1] was greater than 10 µM; in assay [2], 0.056 µM; at D(2) dopamine receptor, greater than 10 µM.

With `O=C1CC(=C2c3ccccc3-c3ccccc32)C(=O)N1CN1CCN(c2cccc(C(F)(F)F)c2)CC1`, the Ki in assay [1] was 0.114 µM; in assay [2] it was 0.791 µM; on D(2) dopamine receptor it was greater than 10 µM.

On to `O=C1CC(=C2c3ccccc3-c3ccccc32)C(=O)N1CCCCN1CCN(c2ccccc2)CC1`, for which the Ki in assay [1] was determined as 0.014 µM; in assay [2] it was 0.06 µM; on D(2) dopamine receptor, 0.397 µM.

For `COc1ccccc1N1CCN(CCN2C(=O)CC(=C3c4ccccc4-c4ccccc43)C2=O)CC1`, the Ki in assay [1] was greater than 10 µM; in assay [2], 0.057 µM; at D(2) dopamine receptor it was greater than 10 µM.

With `O=C1CC(=C2c3ccccc3-c3ccccc32)C(=O)N1CCN1CCN(c2ccccc2)CC1`, the Ki in assay [1] is greater than 10 µM; in assay [2], 0.196 µM; at D(2) dopamine receptor, greater than 10 µM.

For `O=C1CC(=C2c3ccccc3-c3ccccc32)C(=O)N1CN1CCN(c2ccc(F)cc2)CC1`, the Ki was greater than 1 µM in assay [1], greater than 1 µM in assay [2] and greater than 10 µM on D(2) dopamine receptor.

Consider `O=C1CC(=C(c2ccccc2)c2ccccc2)C(=O)N1CCCCN1CCN(c2ccc(F)cc2)CC1`, for which the Ki in assay [2] turned out to be 0.051 µM.
